In ChEMBL document CHEMBL3112569, “3-Ketone-4,6-diene ceramide analogs exclusively induce apoptosis in chemo-resistant cancer cells” (Bioorg Med Chem, 2014):
Calls of active or inactive are those of the source. The rule behind the calls is not given here.

Assays:
[1] = Cytotoxicity against human MCF-7TN-R cells assessed as colony formation after 10 to 12 days by crystal violet staining assay; type: functional, cell-based
Outline: (§1)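 Colony formation: 1000 cells per well in 10% DMEM, 24 h adhesion, then graded analog dilutions until colonies formed (generally 10–12 days). Fixed in 3% glutaraldehyde 30 min, stained 40 min with 0.2% crystal violet/20% methanol. Colonies over 30 cells hand-counted, normalized to DMSO control, IC50 from dose–response fit.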

[2] = Cytotoxicity against human MCF-7TN-R cells assessed as cell viability after 24 hrs by MTT assay; type: functional, cell-based
Outline: (§2)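 Cells seeded at 7500–10,000 per well in phenol-free DMEM and allowed 24 h to adhere. Exposed to graded analog concentrations (1 to 100 μM) for 24 h, then MTT added for 3–4 h. Formazan dissolved in 20% SDS/50% DMF for 24 h, absorbance read at 550 nm. Expressed as % of DMSO vehicle, run in quadruplicate on three occasions, IC50 from dose–response fit.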

MDA-MB-231 [3] = assay: Cytotoxicity against human MDA-MB-231 cells assessed as cell viability after 24 hrs by MTT assay; type: functional, cell-based; details: MDA-MB-231, 24 h; outline: as §2
MCF7 [4] = assay: Cytotoxicity against human MCF7 cells assessed as colony formation after 10 to 12 days by crystal violet staining assay; type: functional, cell-based; outline: as §1
MDA-MB-231 [5] = assay: Cytotoxicity against human MDA-MB-231 cells assessed as colony formation after 10 to 12 days by crystal violet staining assay; type: functional, cell-based; outline: as §1
MCF7 [6] = assay: Cytotoxicity against human MCF7 cells assessed as cell viability after 24 hrs by MTT assay; type: functional, cell-based; details: MCF7, 24 h; outline: as §2
MCF7 [7] = assay: Cytotoxicity against human MCF7 cells assessed as cell viability after 72 hrs by CellTiter-Glo luminescence assay; type: functional, cell-based; details: MCF7, 72 h
Outline: (§3)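 Cells grown overnight at 4000 per well in RPMI-1640 with 10% FBS, then treated with analogs for 72 h. Viability measured as luminescent ATP after incubation with CellTiter-Glo reagent. Three independent experiments.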

[8] = Cytotoxicity against human MCF7/DX cells assessed as cell viability after 72 hrs by CellTiter-Glo luminescence assay; type: functional, cell-based; outline: as §3
OVCAR-8 = assay: Cytotoxicity against human OVCAR8 cells assessed as cell viability after 72 hrs by CellTiter-Glo luminescence assay; type: functional, cell-based; details: OVCAR-8, 72 h; outline: as §3
[9] = target: T1, Ceramide glucosyltransferase (Homo sapiens) (UniProt Q16739); assay: Inhibition of GCS in human NCI/ADR-RES cells assessed as decrease in ratio of glucosylceramide to ceramide level at IC50 after 4 hrs by TLC assay; type: cell-based
T1 sequence (whole entry): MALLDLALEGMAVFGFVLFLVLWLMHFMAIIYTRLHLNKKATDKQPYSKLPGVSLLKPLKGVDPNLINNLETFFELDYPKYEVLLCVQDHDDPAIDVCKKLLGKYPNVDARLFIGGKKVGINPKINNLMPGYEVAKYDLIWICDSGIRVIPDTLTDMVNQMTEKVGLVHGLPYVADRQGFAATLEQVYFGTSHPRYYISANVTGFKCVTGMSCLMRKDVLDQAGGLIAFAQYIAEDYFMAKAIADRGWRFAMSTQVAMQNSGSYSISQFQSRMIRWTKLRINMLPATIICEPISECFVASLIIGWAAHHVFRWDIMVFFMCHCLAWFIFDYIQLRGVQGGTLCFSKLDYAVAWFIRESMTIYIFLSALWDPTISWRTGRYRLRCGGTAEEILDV

NCI/ADR-RES = assay: Cytotoxicity against human NCI/ADR-RES cells assessed as cell viability after 72 hrs by CellTiter-Glo luminescence assay; type: functional, cell-based; outline: as §3
[10] = target: T1, Ceramide glucosyltransferase (Homo sapiens); assay: Inhibition of GCS in human OVCAR8 cells assessed as decrease in ratio of glucosylceramide to ceramide level at IC50 after 4 hrs by TLC assay; type: cell-based; details: OVCAR-8
[11] = (§4) Induction of apoptosis in human MCF-7TN-R cells at 2 times IC50 determined from MTT assay after 24 hrs by ELISA relative to control; type: functional
Outline: (§5)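 MCF-7TN-R cells at 7500–10,000 per well in phenol-free DMEM adhered 24 h, then treated 24 h at twice the MTT-derived IC50. DNA fragmentation read with cell death detection ELISA. Normalized to MTT viability on the same plate, duplicate on three occasions.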

[12] = Induction of apoptosis in human MCF-7TN-R cells assessed as caspase-9 activation at 2 times IC50 determined from MTT assay after 24 hrs by caspase Glo 9 assay relative to vehicle-treated control; type: functional
Outline: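 MCF-7TN-R cells at 7500–10,000 per well in phenol-free DMEM adhered 24 h, then exposed 24 h at twice the MTT-derived IC50. Caspase-9 activity read by Caspase-Glo 9 luminescence, relative to DMSO vehicle. Triplicate on three occasions.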

[13] = Cytotoxicity against human MCF-7TN-R cells assessed as cell viability after 24 to 48 hrs by MTT assay; type: functional, cell-based
Homo sapiens = species: Homo sapiens; assay: as §4; type: functional; outline: as §5

SMILES | IC50 [1] [µM] | IC50 [2] [µM] | IC50 (MDA-MB-231 [3]) [µM] | IC50 (MCF7 [4]) [µM] | IC50 (MDA-MB-231 [5]) [µM] | IC50 (MCF7 [6]) [µM] | IC50 (MCF7 [7]) [µM] | IC50 [8] [µM] | IC50 (OVCAR-8) [µM] | Ratio [9] | IC50 (NCI/ADR-RES) [µM] | Ratio [10] | fold change (FC) [11] | fold change (FC) [12] | IC50 [13] [µM] | Activity (Homo sapiens)
CCCCCCCCCC/C=C/C=C/[C@@H](O)[C@@H]1COC(C)(C)N1C(=O)OC(C)(C)C | 5.19 | 9.91 | 75.2 | 5.69 | 3.17 | 26.4 | – | – | – | – | – | – | – | – | – | –
CCCCCCCCCCCCCCNC(=O)[C@H](CO)/N=C/c1ccccc1 | – | – | – | – | – | – | 14.1 | 10.1 | 16.3 | 0.8 | 13.8 | 0.9 | – | – | – | –
CCCCCCCCCC/C=C/C=C/C(=O)[C@@H]1COC(C)(C)N1C(=O)OC(C)(C)C | 1.85 | 4.05 | 17.2 | 5.07 | 1.45 | 3.91 | – | – | – | – | – | – | 3.09 | 1.86 | – | –
CCCCCCCCCCCCC/C=C/[C@@H](O)[C@H](CO)NC(=O)Cc1ccccc1 | 5.62 | 4.74 | 51.2 | 4.18 | 1.59 | 37.3 | – | – | – | – | – | – | – | – | – | –
CCCCCCCCCCC/C=C/C=C/[C@@H](O)[C@H](CO)NC(=O)CCCCCCC | – | – | – | – | – | – | – | – | – | – | – | – | – | – | 11.3 | –
CCCCCCCCCCCCCCNC(=O)[C@H](CO)NC(=O)Cc1ccccc1 | 10.1 | 29 | – | 10.2 | 17.6 | 234 | – | – | – | – | – | – | – | – | – | –
CCCCCCCCCCCCC/C=C/[C@@H](O)[C@H](CO)NC(=O)CCCCCCC | – | – | – | – | – | – | – | – | – | – | – | – | – | 1.18 | – | Active
CCCCCCCCCC/C=C/C=C/C(=O)[C@H](CO)NC(=O)Cc1ccccc1 | 1.81 | 4.26 | 161 | 3.4 | 1.4 | 22 | 3.92 | 3.92 | 7.82 | 1 | 4.92 | 0.6 | 4.3 | 3.59 | – | –
